This note sets out measurements from ChEMBL document CHEMBL4411297, “Discovery, synthesis and anti-atherosclerotic activities of a novel selective sphingomyelin synthase 2 inhibitor” (Eur J Med Chem, 2019).

Series [1] deals with Mus musculus. Kind of series: Effect on plasma ALT levels in C57BL/6J mouse at 100 mg/kg/day, ig qd for 7 days measured on day 7. The format is ADME, organism-based. As to conditions: in vivo, po, 168 h. In outline: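 C57BL/6J mice dosed by gavage at 100 mg/kg once daily for 7 days. Plasma SM sampled on days 0, 3 and 7. Plasma ALT and AST measured on day 7 by automated analyzer. Compared with vehicle, n = 10.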

A further series deals with BMDM. Kind of series: Induction of cytosolic IkappaBalpha […] in LPS-stimulated C57BL/6J mouse bone marrow derived macrophages preincubated for 17 hrs followed by LPS-stimulation and measured after 6 hrs by Western blot analysis. It counts as functional, cell-based. In outline: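 Bone marrow-derived macrophages from femurs of 8-week-old male C57BL/6J mice, preincubated with a range of concentrations for 17 h, then stimulated with 1 µg/ml LPS. Cells lysed in RIPA buffer with protease inhibitors. Western blot probed for IκBα with β-actin as loading control, ECL detection. Mean ± SD, n = 7.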

Series [2] can be described thus: Apparent oral clearance in C57BL/6J mouse at 50 mg/kg/day, ig by HPLC-MS/MS analysis. As to conditions: in vivo. It counts as ADME, organism-based. In outline:
(§1)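 Male C57BL/6J mice, six to eight weeks old, about 20 g, fasted 12 h with free water. Given a single intragastric dose of 25, 50 or 100 mg/kg in 10% DMSO/30% PEG-100/0.9% NaCl. Blood taken retro-orbitally at 5 min to 8 h. Plasma protein-precipitated with methanol plus internal standard, then HPLC-MS/MS on a C18 column. Noncompartmental analysis, n = 6.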

The target of series [3] is T1, Phosphatidylcholine:ceramide cholinephosphotransferase 2 (Homo sapiens) (UniProt Q8NHU3).
T1 sequence (whole entry): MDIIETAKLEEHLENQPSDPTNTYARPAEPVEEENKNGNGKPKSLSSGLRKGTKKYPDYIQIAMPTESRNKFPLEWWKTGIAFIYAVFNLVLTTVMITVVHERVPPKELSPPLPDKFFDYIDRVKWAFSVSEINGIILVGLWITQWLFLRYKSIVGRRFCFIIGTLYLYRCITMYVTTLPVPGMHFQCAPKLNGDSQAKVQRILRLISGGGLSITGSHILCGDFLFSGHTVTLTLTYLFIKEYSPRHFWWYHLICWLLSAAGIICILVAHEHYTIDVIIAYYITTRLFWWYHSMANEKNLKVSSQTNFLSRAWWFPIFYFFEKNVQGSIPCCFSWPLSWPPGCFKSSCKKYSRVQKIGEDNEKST
Kind of series: (§2) Inhibition of purified SMS2 (unknown origin) using C6-NBD-Ceramide and DMPC as substrates preincubated for 5 mins followed by substrate addition and measured after 30 mins by TLC or HPLC method. In outline: (§3)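 Purified SMS1 or SMS2 in DDM detergent buffer; inhibitor in DMSO pre-incubated 5 min at room temperature, then C6-NBD-ceramide and DMPC added, 30 min at 37 °C; ethanol quench, TLC or HPLC read-out. Activity expressed as percent of no-inhibitor vehicle; IC50 from ten (SMS1) or eight (SMS2) concentrations, mean ± SD, n = 3.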

The target of series [4] is T2, Phosphatidylcholine:ceramide cholinephosphotransferase 2 (Homo sapiens, UniProt Q8NHU3).
T2 sequence (Q8NHU3 whole entry): T1 sequence (whole entry)
Described as §2. In outline: as §3

The nature of series [5]: Apparent volume of distribution during terminal phase in C57BL/6J mouse at 25 mg/kg/day, ig by HPLC-MS/MS analysis. It counts as ADME, organism-based. The settings on record: in vivo, po, read-out: Vz/F. A digest of the protocol:
as §1

The nature of series [6]: Dose normalized AUC (0 to 8 hrs) in C57BL/6J mouse at 25 mg/kg/day, ig by HPLC-MS/MS analysis. The format is ADME, organism-based. The settings on record: in vivo, po. A digest of the protocol: as §1
Series [7] deals with Mus musculus. Kind of series: Anti-atherosclerotic activity in apoE knockout mouse fed with western-type diet assessed as reduction in macrophage content at 12.5 mg/kg/day, ig for 7 weeks by immunostaining assay relative to control. More on the design: scale not given: the % may be the effect or the level left. It counts as functional. In outline:
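ApoE KO mice on Western-type diet, dosed by gavage at 12.5 or 40 mg/kg/day for 7 weeks. Aortic root sections 4 µm thick immunostained with MOMA-2: primary antibody 1 h at room temperature, biotinylated secondary, HRP-streptavidin, DAB, hematoxylin counterstain. Stained area quantified and expressed relative to vehicle.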

A short description of series [8]: Apparent volume of distribution during terminal phase in C57BL/6J mouse at 100 mg/kg/day, ig by HPLC-MS/MS analysis. It counts as ADME, organism-based. As to conditions: in vivo, po, read-out: Vz/F. In outline:
as §1

For series [9], the system named is Mus musculus. Kind of series: Anti-atherosclerotic activity in apoE knockout mouse fed with western-type diet assessed as reduction in liver SMS activity at 40 mg/kg/day, ig for 7 weeks relative to control. The format is functional. More on the design: scale not given: the % may be the effect or the level left. A digest of the protocol:
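ApoE KO mice on Western-type diet, dosed by gavage at 12.5 or 40 mg/kg/day for 7 weeks, n = 10. Liver homogenized at 200 mg/ml in 50 mM Tris-HCl pH 7.4, 1 mM EDTA, 250 mM sucrose. C6-NBD-ceramide and DMPC added, incubated at 37 °C, quenched with ethanol. Product read by TLC or HPLC, relative to vehicle.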

The species entered for the next series is Homo sapiens. Kind of series: Selectivity ratio of IC50 for purified SMS1 (unknown origin) to IC50 for purified SMS2 (unknown origin).
Series [10] is described as follows: Dose normalized AUC (0 to 8 hrs) in C57BL/6J mouse at 50 mg/kg/day, ig by HPLC-MS/MS analysis. As to conditions: in vivo, po. It counts as ADME, organism-based. In outline: as §1
Series [11] concerns the target T1, Phosphatidylcholine:ceramide cholinephosphotransferase 2 (Homo sapiens). Kind of series: Inhibition of SMS2 in human HuH7 cells assessed as down regulation of apoB secretion incubated for 17 hrs followed by further incubation for 2 hrs in presence of [35S]-methionine. It counts as cell-based. In outline: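 Huh7 human hepatoma cells treated with inhibitor 17 h, then pulse-labeled with [³⁵S]-methionine for 2 h with vehicle or compound; secreted [³⁵S]-apoB in medium detected and quantified.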

Series [12] in a line: Tmax in C57BL/6J mouse at 50 mg/kg/day, ig by HPLC-MS/MS analysis. The format is ADME, organism-based. As to conditions: in vivo, po. A digest of the protocol: (§4)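 Male C57BL/6J mice (6–8 weeks, ~20 g), fasted 12 h, given a single intragastric dose of 25, 50 or 100 mg/kg in 10% DMSO/30% PEG/0.9% NaCl. Retro-orbital blood at 5 min to 8 h; plasma protein-precipitated with methanol plus internal standard, assayed by LC-MS/MS; noncompartmental analysis. Mean ± SD, n = 6.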

The nature of series [13]: Cmax in C57BL/6J mouse at 50 mg/kg/day, ig by HPLC-MS/MS analysis. The format is ADME, organism-based. Details: dose 50 mg/kg/day, route intragastric. The settings on record: in vivo, po. In outline: as §1
Series [14] concerns Mus musculus. Kind of series: Anti-atherosclerotic activity in apoE knockout mouse fed with western-type diet assessed as reduction in plasma SM level at 12.5 mg/kg/day, ig for 7 weeks relative to control. It counts as functional. More on the design: scale not given: the % may be the effect or the level left. In outline: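 ApoE KO mice on Western-type diet, dosed by gavage at 12.5 or 40 mg/kg/day for 7 weeks, n = 10. Blood collected at 20 weeks of age. Plasma SM measured by a previously reported method. ALT and AST read on an automated biochemical analyzer.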

Series [15] can be described thus: MRT (0 to infinity) in C57BL/6J mouse at 100 mg/kg/day, ig by HPLC-MS/MS analysis. As to conditions: in vivo, po. It counts as ADME, organism-based. A digest of the protocol: as §4
A short description of series [16]: Cmax in C57BL/6J mouse at 100 mg/kg/day, ig by HPLC-MS/MS analysis. The settings on record: in vivo, po. It counts as ADME, organism-based. More on the design: dose 100 mg/kg/day, route intragastric. A digest of the protocol:
as §1

A short description of series [17]: MRT (0 to 8 hrs) in C57BL/6J mouse at 50 mg/kg/day, ig by HPLC-MS/MS analysis. The format is ADME, organism-based. The settings on record: in vivo, po. In outline: as §4

The term CL/F denotes clearance divided by bioavailability, as obtained after extravascular dosing. Broadly, the IC50 is the concentration that gives 50% inhibition. A word on the Tmax: it is the time from dosing to the highest level. The Cmax is the maximum level reached in the sampled fluid or tissue. By MRT inf is commonly meant a mean duration of stay, worked out from the concentration-time curve. What is called MRT is a mean duration of stay, worked out from the concentration-time curve. With `CCc1ccccc1COc1ccccc1C(=O)Nc1cccnc1`, the Activity entry was “Non-Toxic” in the series with Mus musculus [1]; “Dose-dependent effect” in the series on BMDM; 28% in the series on Mus musculus [7]; 39% with Mus musculus [9]; 25% with Mus musculus [14]. Also, in series [2], the CL/F is 180 mL/min. In addition, the inhibition result in series [3] and in series [11] was “Dose-dependent effect” in each case. This compound also yielded an IC50 in [4] of 91 nM. Also, the figures for the Vd/F in series [5] and in series [8] were 51.4 L and 28.8 L, respectively. The AUC/dose is 0.08 µg·h/mL in series [6] and 0.12 µg·h/mL in series [10]. Moreover, in the series listed under Homo sapiens, the Ratio IC50 is > 1400. Also, in series [12], the Tmax was 4.8 min. Moreover, the results for the Cmax in series [13] and in series [16] were 6120 ng/mL and 14100 ng/mL, respectively. Besides, the MRT inf in [15] was determined as 2.57 h. The compound further came in with an MRT in series [17] of 1.66 h.
